The values that follow come from paper PMC5598389 (Toxicology Reports, 2015).

The conditions of series [1]: 28-day and 22-week rat and 28-day dog studies; cited from earlier work.
In the next series the target is CYP2C19 (Homo sapiens, UniProt P33261). The note with it: 10 μM, spectrofluorimetric substrates; ref Arthur, unpublished results; cited from earlier work.
In series [2] the test system is bone marrow polychromatic erythrocytes. The series can be described thus: In vivo micronucleus assay, bone marrow PCEs. The arrangement: species or system CD-1 mice. Particulars: for Mortality: dose range finding. The method in brief:
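Crl:CD-1(ICR) mice were gavaged for three consecutive days in 1% methylcellulose at 10 mL/kg. Dose-range phases used 3/sex/group: parent at 500–2000 mg/kg, amine salt at 125–2000 mg/kg/day. Definitive phases used 6/sex (parent) or 5/sex (amine), with MMS 40 mg/kg/day as positive control. Micronuclei were scored in 2000 bone marrow PCEs per animal, and the PCE/total erythrocyte ratio was used for cytotoxicity.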

Series [3] in a line: Pharmacokinetics of S2227 and M179 hydrochloride in mice. The format is in vivo, male CD-1 mice. The note with it: for AUC(0-t): male, CD-1, mouse, plasma, po. In short, it runs like this: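 Two groups of 28 male Crl:CD-1(ICR) mice were gavaged with a 1% methylcellulose suspension of either parent (30 mg/kg) or the equimolar secondary amine hydrochloride (20 mg/kg). Blood was taken by cardiac puncture from 4 mice/group/time point at about 15 and 30 min and 1, 2, 4, 8 and 24 h. Plasma levels of parent and metabolites gave Cmax and AUClast.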

Series [4] is described as follows: Pharmacokinetics after single iv or oral S2227 in rats. The format is in vivo, Sprague-Dawley rats. Particulars: for AUC(0-t) / Cmax / Tmax / half-life: Sprague-Dawley, rat; for AUC(0-t) / Cmax / Tmax / half-life / AUC0-last/dose: plasma. The method in brief: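 IV dosing: 4 male and 4 female Sprague-Dawley rats given a 1 mg/kg bolus in PEG 400, with blood sampled at about 0, 2, 5, 10 and 30 min and 1, 2, 4 and 8 h. Oral dosing: 4/sex/group gavaged at 10, 30 or 100 mg/kg in 1% methylcellulose, with blood sampled at about 0, 15 and 30 min and 1, 2, 4, 8 and 24 h. Plasma was assayed for parent and metabolites.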

For the next series, the system named is liver cells. The experiment in a line: In vivo alkaline comet assay, liver. Details: species or system CD-1 mice. The note with it: males: 125, 250, 500 mg/kg bw; females: 250, 500, 1000 mg/kg bw (oral). The method in brief: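 Run on the same Crl:CD-1(ICR) mice as the micronucleus study, 5/sex/group. Animals received the salt of the secondary amine hydrolysis product by oral gavage for three consecutive days, with 1% methylcellulose as vehicle control. Liver cells were analysed by alkaline single-cell gel electrophoresis, scoring % tail DNA and counting "clouds" (hedgehogs) against vehicle controls.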

A short description of series [5]: In vitro metabolism in liver microsomes. It is filed as in vitro ADME, Sprague-Dawley rat. The note with it: Rat (20 min), positive ionization.
Series [6] is described as follows: In vitro metabolism in liver microsomes. It is filed as in vitro ADME, Gottingen pig. Particulars: Pig (10 min), positive ionization. On the technique in general: Liver microsomes are vesicles of endoplasmic reticulum, rich in cytochrome P450 enzymes.
The nature of series [7]: In vitro metabolism in liver microsomes. The note with it: Dog (60 min), positive ionization. It is filed as in vitro ADME.
Series [8] has as its system human peripheral blood lymphocytes (HPBL). The series can be described thus: In vitro chromosome aberration test.
Series [9] can be described thus: In vitro metabolism in liver microsomes. It is filed as in vitro ADME. The note with it: Human (60 min), positive ionization.
In series [10] the test system is S. typhimurium strains TA98, TA100, TA1535, TA1537 and E. coli strain WP2 uvrA. The experiment in a line: Bacterial reverse mutation test. It is filed as cell-based. Particulars: 50-5000 μg/plate, initial and confirmatory plate incorporation, ±S9. In short, it runs like this: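 OECD 471 design, run with and without Aroclor 1254-induced male Sprague-Dawley rat liver S9 (9000 × g fraction). The parent compound was tested by plate incorporation and pre-incubation at 63–1000 µg/plate. The secondary amine hydrolysis product (hydrochloride) was tested by plate incorporation only, in an initial toxicity-mutation phase and a confirmatory phase, at nominal 50–5000 µg/plate. Positive and vehicle controls ran concurrently.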

Series [11] is described as follows: Pharmacokinetics after single iv or oral S2227 in dogs. Particulars: for AUC0-last ratio M179/S2227 / AUC0-last/dose: Dog (M); for AUC(0-t) / Cmax / Tmax / half-life: male, beagle, dog; for AUC(0-t) / Cmax / Tmax / half-life / AUC0-last/dose: plasma. It is filed as in vivo, beagle dogs.
The conditions of series [12]: ref Chi, unpublished results, cited from earlier work.

Several values for one entry are separate records, joined by “and”; a condition that tells them apart may be missing. Equal entries are not always repeated. Entries after “also recorded” stand apart in the source; their conditions may differ. Structures can show the parent of a compound that is named as a salt. Where two headings read alike, the source gives them in different places.

Chain of CYP2C19 (P33261 whole entry): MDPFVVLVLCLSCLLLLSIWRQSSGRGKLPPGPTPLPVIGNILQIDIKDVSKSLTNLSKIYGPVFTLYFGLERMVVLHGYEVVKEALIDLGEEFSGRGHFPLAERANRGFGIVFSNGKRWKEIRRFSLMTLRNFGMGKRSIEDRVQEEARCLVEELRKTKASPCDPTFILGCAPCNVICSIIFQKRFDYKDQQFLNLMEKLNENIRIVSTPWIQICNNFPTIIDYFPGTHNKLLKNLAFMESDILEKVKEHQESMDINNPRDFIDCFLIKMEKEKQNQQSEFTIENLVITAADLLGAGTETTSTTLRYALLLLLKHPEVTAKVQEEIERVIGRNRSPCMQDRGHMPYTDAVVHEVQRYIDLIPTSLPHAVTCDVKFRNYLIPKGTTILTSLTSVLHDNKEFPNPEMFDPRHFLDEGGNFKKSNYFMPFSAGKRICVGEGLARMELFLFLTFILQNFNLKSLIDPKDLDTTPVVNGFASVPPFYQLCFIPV

Regarding `CCNC(=O)C1CC(C)CCC1C(C)C` (centres unmarked) [FEMA 3455, N-ethyl-p-menthane-3-carboxamide], the NOEL in series [1] is listed as 8 mg/kg/day. Moreover, the “% inhibition of CYP2C19” value on CYP2C19 was 74%.
Consider `c1csc(CNc2cc[nH]n2)c1` [M179 hydrochloride salt, N-(2-thienylmethyl)-1H-pyrazol-3-amine], for which the Mortality in series [2] (females, 2000 mg/kg) is reported as 3/3; in series [2] (males, 1000 mg/kg/day) it was 2/3; in [2] (males, 2000 mg/kg) it was 3/3. In series [3] (oral, mice), the “fold higher exposure of M179 in plasma than after an equimolar dose of S2227” value amounted to 158 fold.
The AUC(0-t) is the area under the concentration-time curve up to a stated or last time point. A lower AUC(0-t) goes with less exposure. What is called Cmax is the highest concentration seen after dosing. One may read the Tmax as the time at which the peak concentration occurs. In general, half-life refers to the time needed for the level to fall by half in the phase considered. For the compound `c1csc(CNc2cc[nH]n2)c1` [M179, N-(2-thienylmethyl)-1H-pyrazol-3-amine], the “AUC0-last ratio M179/S2227” value in series [4] (S2227 iv 1.0 mg/kg, Rat (F)) is 0.042; in series [4] (S2227 iv 1.0 mg/kg, Rat (M)) it was 0.040; in series [4] (S2227 oral gavage 10 mg/kg, Rat (F)), 48.9; in [4] (S2227 oral gavage 10 mg/kg, Rat (M)) it was 155; in series [4] (S2227 oral gavage 30 mg/kg, Rat (F)), 86.2; in series [4] (S2227 oral gavage 30 mg/kg, Rat (M)) it was 98.6. In addition, the “AUC0-last ratio M179/S2227” value in [4] (S2227 oral gavage 100 mg/kg, Rat (F)) is given as 38.1; in [4] (S2227 oral gavage 100 mg/kg, Rat (M)), 69.9; in series [11] (S2227 iv 1.0 mg/kg) it was 0.007; in [11] (S2227 oral gavage 10 mg/kg), 0.187; in [11] (S2227 oral gavage 30 mg/kg) it was 0.139; in [11] (S2227 oral gavage 100 mg/kg), 0.243. Besides, the AUC(0-t) in [4] (female, iv, 1 mg/kg) was found to be 12.6 ± 5.02 ng·h/mL; in series [4] (female, po, 10 mg/kg), 384 ± 267 ng·h/mL; in [4] (female, po, 30 mg/kg), 2510 ± 1700 ng·h/mL; in [4] (female, po, 100 mg/kg) it was 5980 ± 745 ng·h/mL; in [4] (male, iv, 1 mg/kg), 8.78 ± 1.97 ng·h/mL; in series [4] (male, po, 10 mg/kg), 254 ± 102 ng·h/mL. In addition, the AUC(0-t) in series [4] (male, po, 30 mg/kg) was 614 ± 201 ng·h/mL; in series [4] (male, po, 100 mg/kg), 3500 ± 813 ng·h/mL; in series [3] (20 mg/kg), 4370 ng·h/mL; in series [3] (30 mg/kg) it was 27.6 ng·h/mL; in series [11] (iv, 1 mg/kg), 6.63 ± 0.9 ng·h/mL; in series [11] (po, 10 mg/kg), 22.2 ± 8.78 ng·h/mL. The AUC(0-t) in series [11] (po, 30 mg/kg) is 31 ± 15.4 ng·h/mL; in series [11] (po, 100 mg/kg), 171 ± 144 ng·h/mL. Moreover, the Cmax in series [4] (female, iv, 1 mg/kg) amounted to 14 ± 4.84 ng/mL; in [4] (female, po, 10 mg/kg), 407 ± 289 ng/mL; in series [4] (female, po, 30 mg/kg), 1540 ± 1050 ng/mL; in series [4] (female, po, 100 mg/kg) it was 1770 ± 457 ng/mL; in series [4] (male, iv, 1 mg/kg), 15.1 ± 3.23 ng/mL; in series [4] (male, po, 10 mg/kg), 189 ± 94.5 ng/mL. In addition, the Cmax was 290 ± 115 ng/mL in [4] (male, po, 30 mg/kg); 5.64 µM and 1010 ng/mL in series [4] (male, po, 100 mg/kg); 5.2 ± 0.9 ng/mL in series [11] (iv, 1 mg/kg); 10.2 ± 4.84 ng/mL in series [11] (po, 10 mg/kg); 6.81 ± 2.15 ng/mL in [11] (po, 30 mg/kg); 129 nM and 23.1 ng/mL in [11] (po, 100 mg/kg). For the same compound, the Tmax in series [4] (female, iv, 1 mg/kg) came to 0.13 h; in series [4] (female, po, 10 mg/kg), 0.44 h; in [4] (female, po, 30 mg/kg) it was 0.75 h; in [4] (female, po, 100 mg/kg), 0.83 h; in series [4] (male, iv, 1 mg/kg), 0.11 h; in [4] (male, po, 10 mg/kg), 0.5 h. Also, the Tmax in [4] (male, po, 30 mg/kg) worked out at 0.75 h; in [4] (male, po, 100 mg/kg), 1.13 h; in [11] (iv, 1 mg/kg), 0.5 h; in [11] (po, 10 mg/kg), 4.67 h; in series [11] (po, 30 mg/kg), 1 h; in series [11] (po, 100 mg/kg) it was 10 h. Further, the half-life in series [4] (female, iv, 1 mg/kg) was 0.82 h; in series [4] (female, po, 10 mg/kg) it was 1.02 h; in [4] (female, po, 30 mg/kg), 1.06 h; in series [4] (female, po, 100 mg/kg) it was 1.84 h; in series [4] (male, iv, 1 mg/kg), 0.28 h; in series [4] (male, po, 10 mg/kg) it was 1.12 h. The half-life is 1.29 h in series [4] (male, po, 30 mg/kg); 1.83 h in series [4] (male, po, 100 mg/kg); 1.1 h in series [11] (iv, 1 mg/kg); 4.77 h in [11] (po, 10 mg/kg); 2.27 h in series [11] (po, 30 mg/kg); 4.69 h in series [11] (po, 100 mg/kg). The AUC0-last/dose in series [4] (dosed S2227 iv 1.0 mg/kg, Rat (F)) is on record as 12.6 ng·h/mL/mg/kg; in series [4] (dosed S2227 iv 1.0 mg/kg, Rat (M)), 8.78 ng·h/mL/mg/kg; in series [4] (dosed S2227 oral gavage 10 mg/kg, Rat (F)) it was 38.4 ng·h/mL/mg/kg; in series [4] (dosed S2227 oral gavage 10 mg/kg, Rat (M)), 25.4 ng·h/mL/mg/kg; in series [4] (dosed S2227 oral gavage 30 mg/kg, Rat (F)) it was 83.7 ng·h/mL/mg/kg; in series [4] (dosed S2227 oral gavage 30 mg/kg, Rat (M)) it was 20.5 ng·h/mL/mg/kg. Further, the AUC0-last/dose in series [4] (dosed S2227 oral gavage 100 mg/kg, Rat (F)) stood at 59.8 ng·h/mL/mg/kg; in series [4] (dosed S2227 oral gavage 100 mg/kg, Rat (M)) it was 35.0 ng·h/mL/mg/kg; in series [11] (dosed S2227 iv 1.0 mg/kg), 6.63 ng·h/mL/mg/kg; in [11] (dosed S2227 oral gavage 10 mg/kg), 2.22 ng·h/mL/mg/kg; in [11] (dosed S2227 oral gavage 30 mg/kg) it was 1.03 ng·h/mL/mg/kg; in series [11] (dosed S2227 oral gavage 100 mg/kg) it was 1.71 ng·h/mL/mg/kg. In the series with liver cells, the “DNA damage (in vivo), liver Comet assay” value is “negative (non-DNA damaging); also recorded: Negative”. Further, the “relative EIC peak area (%) compared to S2227 peak area at T = 0 min” value amounted to 6.47% in [5], 37.29% in series [6], 10.26% in series [7] and 0.91% in series [9]. Moreover, the “Chromosome aberration (in vitro)” value in series [8] (280-2160 μg/mL 4 h -S9, 100-1840 μg/mL 4 h +S9, 25-280 μg/mL 20 h -S9) is “Positive (4 h,⿿S9)”. Besides, the “induction of structural aberrations” value in [8] (S9-activated test system) was “negative”; in [8] (non-activated test system), “positive”. The “induction of numerical aberrations” value in series [8] (non-activated and S9-activated test systems) was “negative”. Moreover, the “Micronucleus formation (in vivo)” value in [2] (males: 125, 250, 500 mg/kg bw, females: 250, 500, 1000 mg/kg bw (oral)) was “did not induce micronuclei; also recorded: Negative”. Moreover, the “Reverse mutation (in vitro)” value in [10] is “not mutagenic; also recorded: Negative”.
For the compound `CCN(Cc1cccs1)C(=O)COc1ccc(C)cc1` [S5031, 2-(4-methylphenoxy)-N-ethyl-N-(2-thienylmethyl) acetamide], the “AUC0-8h ratio (acid/amine)” value was 23.0 in series [12] (jugular vein (JV)) and 13.3 in [12] (portal vein (PV)). The figures for the “AUC0-8h ratio (amide/acid)” value in [12] (jugular vein (JV)) and in series [12] (portal vein (PV)) were 0.013 and 0.52, respectively.
